Measurements taken from ChEMBL document CHEMBL1250501, “Anti-tubercular agents. Part 5: synthesis and biological evaluation of benzothiadiazine 1,1-dioxide based congeners” (Eur J Med Chem, 2010).
≈ marks a conversion by molar mass, not a printed value. Calls of active or inactive are those of the source. The calls are words filed in the database; no cut-off is given here.

How the values were obtained:
Type in all cases: functional
Escherichia coli [1] = assay: Antibacterial activity against Escherichia coli at 50 ug/ml after 18 hrs by cup plate method; conditions: for zone of inhibition at 50 µg/mL: read-out: DIZ
Procedure, shortened: (§1)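 Agar well diffusion on Mueller-Hinton agar. Inoculum was adjusted to a 0.5 McFarland standard (about […] × 10⁸ CFU/mL) and swabbed over the plate three times, rotating about 60° each time, then the rim was swabbed. Compounds in DMSO went into duplicate 6 mm wells. Plates were incubated at 37 °C for 18 h and inhibition zone diameter read to the nearest mm. DMSO negative control; streptomycin and ciprofloxacin positive controls.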

Klebsiella pneumoniae [2] = assay: Antibacterial activity against Klebsiella pneumoniae at 50 ug/ml after 18 hrs by cup plate method; procedure, shortened: as §1
Pseudomonas aeruginosa [3] = assay: Antibacterial activity against Pseudomonas aeruginosa at 50 ug/ml after 18 hrs by cup plate method; conditions: for zone of inhibition at 50 µg/mL: read-out: DIZ; procedure, shortened: as §1
Escherichia coli [4] = assay: Antibacterial activity against Escherichia coli at 100 ug/ml after 18 hrs by cup plate method; conditions: for zone of inhibition at 100 µg/mL: read-out: DIZ; procedure, shortened: as §1
Staphylococcus aureus [5] = assay: Antibacterial activity against Staphylococcus aureus at 100 ug/ml after 18 hrs by cup plate method; conditions: for zone of inhibition at 100 µg/mL: read-out: DIZ; procedure, shortened: as §1
Bacillus subtilis [6] = assay: Antibacterial activity against Bacillus subtilis at 50 ug/ml after 18 hrs by cup plate method; procedure, shortened: as §1
[7] = system: Mycobacterium tuberculosis; assay: Antimycobacterial activity against Mycobacterium tuberculosis H37Rv after 3 to 4 weeks by broth microdilution assay
Procedure, shortened: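 MIC by broth microdilution on compounds active in a single-concentration primary screen. Plates incubated 3–4 weeks at 37 °C in a CO₂ incubator. Wells read visually for absence of growth turbidity.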

[8] = system: Staphylococcus epidermidis; assay: Antibacterial activity against Staphylococcus epidermidis at 50 ug/ml after 18 hrs by cup plate method; conditions: for zone of inhibition at 50 µg/mL: read-out: DIZ; procedure, shortened: as §1
Staphylococcus aureus [9] = assay: Antibacterial activity against Staphylococcus aureus at 50 ug/ml after 18 hrs by cup plate method; conditions: for zone of inhibition at 50 µg/mL: read-out: DIZ; procedure, shortened: as §1
Pseudomonas aeruginosa [10] = assay: Antibacterial activity against Pseudomonas aeruginosa at 100 ug/ml after 18 hrs by cup plate method; conditions: for zone of inhibition at 100 µg/mL: read-out: DIZ; procedure, shortened: as §1
Candida albicans [11] = assay: Antifungal activity against Candida albicans MTCC 227 at 100 ug/ml after 48 hrs by cup plate method; conditions: MTCC 227, 48 h, read-out: IZ
Procedure, shortened: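 Agar well (cup plate) diffusion on potato dextrose agar 39 g/L, with compounds dissolved in DMSO. Plates were incubated at 28 ± 2 °C for 48 h and inhibition zones measured to the nearest mm. Three replicates per treatment. Amphotericin B positive control; solvent control included.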

[12] = system: Staphylococcus epidermidis; assay: Antibacterial activity against Staphylococcus epidermidis at 100 ug/ml after 18 hrs by cup plate method; conditions: for zone of inhibition at 100 µg/mL: read-out: DIZ; procedure, shortened: as §1
Bacillus subtilis [13] = assay: Antibacterial activity against Bacillus subtilis at 100 ug/ml after 18 hrs by cup plate method; conditions: for zone of inhibition at 100 µg/mL: read-out: DIZ; procedure, shortened: as §1
Klebsiella pneumoniae [14] = assay: Antibacterial activity against Klebsiella pneumoniae at 100 ug/ml after 18 hrs by cup plate method; conditions: for zone of inhibition at 100 µg/mL: read-out: DIZ; procedure, shortened: as §1
Candida albicans [15] = assay: Antifungal activity against Candida albicans MTCC 227 at 50 ug/ml after 48 hrs by cup plate method
Procedure, shortened: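 Agar well (cup plate) diffusion on potato dextrose agar 39 g/L. Compounds dissolved in DMSO and loaded into 6 mm wells. Incubated at 28 ± 2 °C for 48 h. Inhibition zone diameter measured to the nearest millimetre, three replicates per treatment. DMSO solvent as negative control, amphotericin B as positive control.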

Pseudomonas aeruginosa [16] = assay: Antibacterial activity against Pseudomonas aeruginosa at 25 ug/ml after 18 hrs by cup plate method; conditions: read-out: DIZ; procedure, shortened: as §1
Klebsiella pneumoniae [17] = assay: Antibacterial activity against Klebsiella pneumoniae at 25 ug/ml after 18 hrs by cup plate method; conditions: read-out: DIZ; procedure, shortened: as §1

Compound | zone of inhibition at 50 µg/mL (Escherichia coli [1]) [mm] | diameter of the inhibition zone (DIZ) (Klebsiella pneumoniae [2]) | zone of inhibition at 50 µg/mL (Pseudomonas aeruginosa [3]) [mm] | diameter of the inhibition zone (DIZ) (Escherichia coli [4]) | zone of inhibition at 100 µg/mL (Staphylococcus aureus [5]) [mm] | diameter of the inhibition zone (DIZ) (Bacillus subtilis [6]) | MIC [7] [µg/mL] | zone of inhibition at 50 µg/mL [8] [mm] | zone of inhibition at 50 µg/mL (Staphylococcus aureus [9]) [mm] | diameter of the inhibition zone (DIZ) (Pseudomonas aeruginosa [10]) | zone of inhibition at 100 µg/mL (Candida albicans [11]) [mm] | diameter of the inhibition zone (DIZ) [12] | diameter of the inhibition zone (DIZ) (Bacillus subtilis [13]) | diameter of the inhibition zone (DIZ) (Klebsiella pneumoniae [14]) | inhibition zone (IZ) (Candida albicans [15]) | diameter of the inhibition zone (DIZ) (Escherichia coli [1]) | diameter of the inhibition zone (DIZ) (Pseudomonas aeruginosa [3]) | diameter of the inhibition zone (DIZ) (Staphylococcus aureus [9]) | zone of inhibition at 100 µg/mL (Escherichia coli [4]) [mm] | zone of inhibition at 100 µg/mL (Pseudomonas aeruginosa [10]) [mm] | further results
CN1C(N2CCN(C(=O)c3ccc([N+](=O)[O-])o3)CC2)=NS(=O)(=O)c2ccccc21 | 9 | inactive | 10 | inactive | 18 | inactive | 16 (≈ 38.1 µM) | 10 | 17 | inactive | 12 | inactive | inactive | inactive | inactive |  |  |  |  |  | 
CCN1C(N2CCN(C(=O)c3ccc([N+](=O)[O-])o3)CC2)=NS(=O)(=O)c2ccccc21 |  | inactive |  | inactive |  | inactive | > 16 |  |  | inactive | 10 | inactive | inactive | inactive | inactive | inactive | inactive | inactive |  |  | diameter of the inhibition zone (DIZ) (Staphylococcus aureus [5]): inactive; diameter of the inhibition zone (DIZ) [8]: inactive
O=C(c1ccc([N+](=O)[O-])o1)N1CCN(C2=NS(=O)(=O)c3ccccc3N2c2ccccc2)CC1 | 10 | inactive | 10 |  | 15 | inactive | > 16 | 10 |  |  | 17 |  |  |  |  |  |  | inactive | 20 | 16 | zone of inhibition at 100 µg/mL [12]: 17 mm; zone of inhibition at 100 µg/mL (Bacillus subtilis [13]): 19 mm; zone of inhibition at 100 µg/mL (Klebsiella pneumoniae [14]): 11 mm; zone of inhibition at 50 µg/mL (Candida albicans [15]; MTCC 227, 48 h, read-out: IZ): 10 mm
O=C(O)c1cn(C2CC2)c2cc(N3CCNCC3)c(F)cc2c1=O [CIPROFLOXACIN] | 38 |  | 30 |  |  |  |  | 34 | 26 |  |  |  |  |  | inactive |  |  |  |  |  | zone of inhibition at 50 µg/mL (Klebsiella pneumoniae [2]; read-out: DIZ): 20 mm; zone of inhibition at 50 µg/mL (Bacillus subtilis [6]; read-out: DIZ): 32 mm; zone of inhibition at 25 µg/mL (Pseudomonas aeruginosa [16]): 40 mm; zone of inhibition at 25 µg/mL (Klebsiella pneumoniae [17]): 21 mm
CCN1C(N2CCN(Cc3ccc([N+](=O)[O-])s3)CC2)=NS(=O)(=O)c2ccccc21 |  | inactive |  |  | 11 | inactive | 4 (≈ 9.18 µM) | 12 | 10 |  | 14 |  |  |  | inactive | inactive | inactive |  | 15 | 11 | zone of inhibition at 100 µg/mL [12]: 18 mm; zone of inhibition at 100 µg/mL (Bacillus subtilis [13]): 16 mm; zone of inhibition at 100 µg/mL (Klebsiella pneumoniae [14]): 14 mm
